MrgX1 antag = antagonists of human MrgX1 receptor, primary screen, HEK293 cells, Fluo-4 calcium flux | Mas-related G-protein coupled receptor member X1 (Homo sapiens), Q96LB2 | BAM8-22 antagonism; hits give low values | B-score at 10 µM | actives 1.3% (n = 310,000) | AID 588676, 2011;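 active means calcium-response B-score plate-corrected more than 3 library SD below zero, starting fluorescence within 5 deviations, no agonist response on first addition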;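 further: peak minus trough fluorescence over baseline after final BAM8-22 challenge near maximal dose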
Target sequence (Q96LB2 whole entry, looked up): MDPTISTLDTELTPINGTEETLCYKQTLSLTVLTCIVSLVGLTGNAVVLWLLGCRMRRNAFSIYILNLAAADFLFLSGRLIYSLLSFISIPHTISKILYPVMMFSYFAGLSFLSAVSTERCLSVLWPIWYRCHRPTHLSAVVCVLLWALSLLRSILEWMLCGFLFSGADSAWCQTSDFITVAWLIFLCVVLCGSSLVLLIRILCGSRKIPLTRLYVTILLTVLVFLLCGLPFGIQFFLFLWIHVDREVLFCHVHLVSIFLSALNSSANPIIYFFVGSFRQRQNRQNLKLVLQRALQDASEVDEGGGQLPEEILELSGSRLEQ
MrgX1 ag = agonists of human MrgX1 receptor, primary screen, HEK293 cells, Fluo-4 calcium flux; Fluo-4 calcium fluorescence, agonist mode; hits give high values; actives 0.44% (n = 310,000); B-score at 10 µM; Mas-related G-protein coupled receptor member X1 (Homo sapiens), Q96LB2;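 active means calcium response B-score plate-corrected fluorescence ratio at least 3 library SD, with starting fluorescence B-score inside 5 SD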
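Test system: Stable human MrgX1 HEK293 cell line | Schedule: Overnight plating before 1 h dye loading | Read-out basis: Baseline-normalised fluorescence change ratio, B-scored | Detection: Kinetic calcium dye fluorescence, Fluo-4 NW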
MrgX1 allo act = positive allosteric modulators of MrgX1, primary screen, HEK293 cells, Fluo-4 calcium flux | actives 0.63% (n = 310,000) | B-score at 10 µM | FDSS; hits give high values;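 active means plate-corrected calcium response at least 3 library SD above typical, normal starting fluorescence, not activating the receptor alone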;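 further: compound read alongside a low EC10 to EC30 dose of BAM8-22 agonist; peak minus trough fluorescence over baseline measured at the second addition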
RGS4 pot = RGS4 potentiators or activators, primary screen, cell-based, HEK293 M3R inducible RGS4, calcium flux. B-score at 10 µM. carbachol calcium flux Fluo4; hits give low values. actives 0.92% (n = 310,000);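 active means B-score of the integrated calcium signal more than 4 SD below the library mean, with starting fluorescence not abnormally high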;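 further: negative B-score means reduced calcium response which marks RGS4 activation or potentiation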
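Test system: HEK293 cells with stable M3R and inducible RGS4; also added: carbachol at ECmax as muscarinic agonist stimulus; schedule: dye loading 30 min 37 °C, buffer rest 30 min RT; technique: kinetic calcium fluorescence imaging with Fluo4-AM dye, 2 µM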
RGS4 inh = RGS4 inhibitors, primary screen, cell-based, HEK293 M3R inducible RGS4, calcium flux; Fluo-4 calcium flux; hits give high values; triggered by carbachol at its EC20; AID 463165, 2010; actives 0.45% (n = 310,000); B-score at 10 µM; Regulator of G-protein signaling 4 (Homo sapiens), P49798;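 active means B-score, a plate-corrected calcium signal, over three deviations above library mean, with baseline fluorescence within five deviations of library mean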;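 further: RGS4 expression induced by doxycycline in cells with stable M3 receptor; B-score is computed from the integrated fluorescence ratio over baseline after carbachol; higher B-score means a larger calcium signal and so more RGS4 inhibition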
Target sequence (P49798 whole entry, looked up): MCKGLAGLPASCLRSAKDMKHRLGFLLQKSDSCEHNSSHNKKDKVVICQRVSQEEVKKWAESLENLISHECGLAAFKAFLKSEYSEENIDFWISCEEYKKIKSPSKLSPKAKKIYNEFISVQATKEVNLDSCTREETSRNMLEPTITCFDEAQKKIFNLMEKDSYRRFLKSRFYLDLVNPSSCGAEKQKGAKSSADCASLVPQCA
RGS4 block valid = enhanced carbachol calcium response, M3R/RGS4 cells, RGS4 inhibitor project, cell-based, validation screen, HEK293 M3R/RGS4, calcium flux; actives 65% (n = 1,700); carbachol calcium Fluo-4 fluorescence; carbachol added at its EC20; 0 = buffer wells, 100 = carbachol control; AID 492999, 2010; shares compounds with RGS4 inh; calcium response, % at 10 µM;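 active means duplicate-averaged calcium response above the buffer-only control mean plus 5 SD of those controls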;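 further: integrated fluorescence ratio F max minus min over baseline F0; higher response in RGS4-induced cells means RGS4 inhibition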
M3R Ca ctr = carbachol calcium response in non-induced M3R cells, confirmation, counter-screen for RGS4 inhibitor project, cell-based, HEK293 M3R | carbachol calcium Fluo-4; submaximal (EC20) carbachol stimulus; buffer wells 0%, carbachol control wells 100% | shares compounds with RGS4 inh | activity (percent), % at 10 µM | actives 20% (n = 1,900); call rule not given here;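 further: RGS4 induction absent so cells express M3R without RGS4; higher means more calcium signal and flags a non-specific hit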
RGS4 inh ctr2 = second counter-screen for RGS4 inhibitors: non-induced cells without carbachol; shares compounds with RGS4 inh; HEK293 M3R/RGS4 non-induced, Fluo-4 calcium, no carbachol; normalised: buffer wells 0%, carbachol wells 100%; calcium response (agonist-mode artifact), % at 10 µM; actives 22% (n = 1,900); AID 493001;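 active means duplicate-averaged calcium rise in uninduced cells above buffer wells' mean plus 5 SD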
* = called active by the depositor; i = inactive; / = not tested or not shown. Most compounds without a hit are left out; they make up all but 3.5% or so of the library.

SMILES	MrgX1 antag	MrgX1 ag	MrgX1 allo act	RGS4 pot	RGS4 inh	RGS4 block valid	M3R Ca ctr	RGS4 inh ctr2
CCc1ccc2[nH]c(=O)c(CN(Cc3ccccc3OC)Cc3nnnn3Cc3ccco3)cc2c1	i	i	i	i	i	i	i	18%*
COc1ccc(NC(=O)C(=O)NCc2ccncc2)c(OC)c1	i	i	i	i	i	i	i	i
O=[N+]([O-])c1cccc(OCCN2CCC(Cc3ccccc3)CC2)c1	i	i	i	i	i	/	/	/
CC(=O)c1ccc(OCC(=O)Nc2c(C)nn(-c3ccccc3)c2C)cc1	i	i	i	i	i	/	/	/
Cn1c(N)c(C(=O)Nc2ccc(-c3ccccc3)cc2)sc1=S	i	i	i	i	i	/	/	/
CC(=O)Oc1cc2c(cc1Cl)C1(CC(c3ccccc3Cl)O2)CC(C)(C)NC(=S)N1 (stereo unspecified)	i	i	i	i	5*	9.0%*	i	i
COc1ccc(NC(=O)N2CCCc3ccccc32)cc1	i	i	i	i	i	/	/	/
CCOC(=O)C1CCN(Cc2nc3ccccc3c(=O)n2-c2ccc(OCC)cc2)CC1	/	/	/	i	6.1*	6.5%*	i	i
Nc1cccc(-c2csc(-n3ncc(C(=O)O)c3C(F)(F)F)n2)c1	i	i	i	i	i	/	/	/
CSc1cccc(CN(C)C(=O)C2CCC(=O)N(CCCN3CCCC3=O)C2)c1 (stereo unspecified)	i	i	i	i	i	/	/	/
Nc1nc(Nc2ccc(Cl)cc2)nc2ccccc12	i	i	i	i	22*	i	i	i
O=C(O)c1cc2c(N3CCC(Cc4ccccc4)CC3)ncnc2s1	i	i	i	i	17*	58%*	50%*	i
O=C(O)COc1ccc(/C=C2/SC(=S)N(Cc3ccccc3)C2=O)cc1	i	i	i	i	i	/	42%*	i
CCCCCC(=O)NNC(=O)c1c(O)c2ccccc2n(CC)c1=O	i	i	i	i	i	/	/	/
CCOC(=O)c1ccc(NC(=O)Oc2cc(C)c(Cl)cc2C(C)C)cc1	i	i	i	i	i	/	/	/
CCN(CC)C(=O)c1ccc(CS(=O)(=O)Cc2ccccc2)cc1	i	i	i	i	i	/	/	/
COc1cc(C=C(C(C)=O)C(C)=O)ccc1O	i	i	i	i	5.4*	6.0%*	i	i
Cc1ccc2c(CN3CCCCC3CCO)cc(=O)oc2c1 (stereo unspecified)	i	i	i	i	i	/	/	/
Cc1cc(C)n(CC(O)Cn2c3ccccc3c3ccccc32)n1 (stereo unspecified)	i	i	i	i	i	/	/	/
C/C(CCc1oc2c(Br)cc(Br)cc2c1-c1ccc(C)o1)=N\O	i	i	i	i	11*	i	i	i
CCOc1c(Br)cc(/C=C2\N=C(C)OC2=O)cc1Br	i	i	i	i	4.7*	66%*	37%*	i
N#Cc1c(-c2ccccc2)c(-c2ccccc2)nn(CC(=O)NNC(=O)Nc2ccccc2)c1=O	i	i	i	i	i	i	i	i
O=C1/C(=C/c2ccc([N+](=O)[O-])cc2)C=C(c2ccccc2)N1c1ccc(O)cc1	i	i	i	i	5.1*	9.0%*	i	i
C/C(=N\NC(=O)c1ccc(Cn2cc(Br)cn2)o1)c1cccc(NC(=O)C(C)(C)C)c1	i	i	i	i	i	/	/	/
CC(C)c1ccc(C2c3[nH]c4ccccc4c3C[C@H]3C(=O)N(c4ccccc4C(=O)N4CCC[C@H]4C(=O)O)C(=O)N23)cc1 (stereo partly specified)	i	i	i	i	i	/	/	/
SMILES	MrgX1 antag	MrgX1 ag	MrgX1 allo act	RGS4 pot	RGS4 inh	RGS4 block valid	M3R Ca ctr	RGS4 inh ctr2
COc1cc(/C=C2\SC(=Nc3ccc(N4CCOCC4)cc3)N(C)C2=O)ccc1OC(C)C(=O)O (stereo unspecified)	i	i	i	i	6.1*	7.5%*	i	i
CN1C2CCC1CC(NC(=O)c1cc(Cl)cc3[nH]cnc13)C2 (stereo unspecified)	i	i	i	i	i	/	/	/
CSc1c(C#N)c(N)c(C#N)c2c1COC(C)(C)C2	i	i	i	i	5.8*	5.5%*	i	i
O=S(=O)(/N=C(\Sc1ccc(Cl)cc1)c1ccccc1)c1ccccc1	i	i	i	i	i	i	i	18%*
O=C(O)c1ccc2c(=O)n3c(nc2c1)/C(=C/c1ccc(Cl)c(Cl)c1)CC3	i	i	i	i	16*	30%*	i	i
Cn1c2c(c(=O)n1-c1ccccc1)CSCC2	i	i	i	i	i	/	/	/
O=c1c2ccccc2nc2c3ccccc3c(NCc3ccccn3)nn12	i	i	i	i	14*	12%*	i	i
O=c1cc(CN2CCc3ccccc3C2)nc2sccn12	i	i	i	i	i	/	/	/
COCCNC(=S)N(CCO)Cc1cc2cc3c(cc2[nH]c1=O)OCCO3	i	i	i	i	i	i	i	i
CCOC(=O)[C@@H]1[C@H]2COc3ccccc3[C@H]2N2C(=O)N(c3ccc(Cl)cc3)C(=O)[C@]12C	i	i	i	i	i	i	i	i
COc1ccc(NC(=O)COc2ccc(N(C)S(=O)(=O)c3ccc(Cl)cc3)cc2)cc1OC	i	i	i	i	i	/	/	/
COc1cc(C2C(C#N)=C(N)Oc3cc(O)ccc32)cc2c1OCO2 (stereo unspecified)	i	i	i	i	12*	29%*	i	i

Bioassay records deposited in PubChem BioAssay by Johns Hopkins Ion Channel Center.
